# Experimental data from ChEMBL document CHEMBL1129350, “Hypoxia-selective antitumor agents. 13. Effects of acridine substitution on the hypoxia-selective cytotoxicity and metabolic reduction of the bis-bioreductive agent nitracrine N-oxide” (J Med Chem, 1996).
# Columns and labels:
# [1] = tested on: CHO-AA8; test: Inhibitory activity against aerobic growth of AA8 cells.; format: functional, cell-based; details: Cricetulus griseus
# Procedure, shortened: (§1)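 Growth inhibition: 200 log-phase AA8 or 300 UV4 cells were seeded per well. One day later they were exposed to drug for 18 h under aerobic conditions (5% CO₂) in αMEM with 5% fetal calf serum. Cell mass was measured as protein by methylene blue staining 72–78 h after drug removal. IC50 is the concentration reducing cell mass to 50% of the mean of eight controls on the same plate. HF is IC50(AA8)/IC50(UV4).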
# [2] = Inhibitory activity against aerobic growth of UV4cells, Hypersensitivity factor is the ratio of IC50(AA8) to IC50(UV4).; format: functional; procedure, shortened: as §1
# [3] = tested on: Mus musculus; test: Maximum tolerated ip dose for male C3H/HeN mice.; format: functional
# Procedure, shortened: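 Compounds formulated in water, injected ip at 0.01 mL/g into male C3H/HeN mice (20–25 g); groups of six mice, dose increments of 1.33-fold, observed 28 days. MTD taken as highest dose causing no deaths or unacceptable morbidity.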
# [4] = Air/N2 ratio = C10(air)/C10(nitrogen)
# Procedure, shortened: (§2)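 Plateau-phase AA8 cells at 10⁶/mL in magnetically stirred 10 mL suspensions in αMEM with 5% fetal calf serum, continuously gassed with 5% CO₂ in air or N₂. Cells and drug solutions were pre-equilibrated under the gas phase for 60 min before mixing, then exposed for 1 h. Clonogenic survival was read as plating efficiency. C10 is the concentration lowering plating efficiency to 10% of concurrent untreated controls. The air/N₂ ratio is C10(air)/C10(N₂).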
# [5] = tested on: CHO-AA8; test: Concentration needed to reduce cell survival to 10% of control values, using 1 hour exposure of plateau phase AA8 cells at 10e6 cells/ml; format: functional, Cricetulus griseus; procedure, shortened: as §2
# [6] = tested on: EMT6 (Mus musculus); test: Concentration resulting in 10% survival in dissociated EMT6 spheroid cell suspension
# [7] = Spheroid resistance factor which is defined as the ratio C10 (intact)/ C10 (dissociated) EMT6 cells; format: functional
# Procedure, shortened: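 EMT6/Ak spheroids were grown in αMEM with 10% FBS in spinner flasks to about 1000–1400 μm diameter. For dissociated cells, spheroids were treated with pronase 0.5 mg/mL and DNAase I 1 mg/mL for 30 min at 37 °C, washed, then exposed to drug for 1 h. Intact spheroids were exposed at 1 spheroid/mL in stirred vials for 1 h before dissociation and plating. Both exposures used about 2 × 10⁵ cells/mL, 5% CO₂/20% O₂, 37 °C. C10 was interpolated from at least four concentrations per survival curve. SRF is C10(intact)/C10(dissociated). Results are mean ± SEM of independent experiments.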
Structure (SMILES),IC50 [1],Ratio [2],MTD [3],Ratio [4],C10 [5],C10 [6],Ratio [7]
Cc1ccc([N+](=O)[O-])c2c(NCCCN(C)C)c3ccccc3nc12,0.053 µM,13,0.2 µM/kg,6.9,1.5 µM,–,–
COc1ccc2nc3ccccc3c(NCCC[N+](C)(C)[O-])c2c1[N+](=O)[O-],84 µM,–,300 µM/kg,–,>300 µM,–,–
COc1cc(OC)c2nc3ccccc3c(NCCC[N+](C)(C)[O-])c2c1[N+](=O)[O-],1960 µM,0.9,800 µM/kg,1.2,20000 µM,–,–
CN(C)CCCNc1c2ccccc2nc2cccc([N+](=O)[O-])c12 [NITRACRINE],–,15,0.3 µM/kg,5.1,0.4 µM,0.11 µM,10.7
COc1ccc2nc3ccccc3c(NCCCN(C)C)c2c1[N+](=O)[O-],2.9 µM,4.6,–,–,>60 µM,–,–
COc1ccc([N+](=O)[O-])c2c(NCCCN(C)C)c3ccccc3nc12,0.47 µM,14,15 µM/kg,11,16 µM,1.7 µM,7.7
C[N+](C)([O-])CCCNc1c2ccccc2nc2cccc([N+](=O)[O-])c12,2.7 µM,15,15 µM/kg,820,61 µM,1.9 µM,7
COc1cc(OC)c2nc3ccccc3c(NCCCN(C)C)c2c1[N+](=O)[O-],47 µM,1.3,300 µM/kg,2.3,500 µM,–,–
COc1ccc([N+](=O)[O-])c2c(NCCC[N+](C)(C)[O-])c3ccccc3nc12,130 µM,43,100 µM/kg,1250,15700 µM,300 µM,1.9
Cc1cccc2c(NCCCN(C)C)c3c([N+](=O)[O-])ccc(C)c3nc12,0.19 µM,22,20 µM/kg,11,9.6 µM,–,–
COc1cccc2c(NCCCN(C)C)c3c([N+](=O)[O-])ccc(OC)c3nc12,0.51 µM,11,100 µM/kg,14,47 µM,–,–
COc1cccc2c(NCCC[N+](C)(C)[O-])c3c([N+](=O)[O-])ccc(OC)c3nc12,150 µM,14,450 µM/kg,2770,59000 µM,–,–
Cc1ccc([N+](=O)[O-])c2c(NCCC[N+](C)(C)[O-])c3ccccc3nc12,5.4 µM,29,15 µM/kg,150,47 µM,–,–
Cc1cccc2c(NCCC[N+](C)(C)[O-])c3c([N+](=O)[O-])ccc(C)c3nc12,6.8 µM,32,15 µM/kg,54,60 µM,–,–
